Assays:
Details in all cases: route intraperitoneal
L1210 [1] = test: Compound tested for toxicity against mouse leukemia L1210 tumor (Intraperitoneally implanted) after single ip injection on day 1 at optimal dose (OD) of 100 mg/kg on the 5th day after the injection of the compound; (6/6); format: functional
L1210 [2] = test: Compound tested for activity against mouse leukemia L1210 tumor (Intraperitoneally implanted) after single ip injection on day 1 at optimal dose of 100 mg/kg (Dose range 256-16); format: functional
Outline: (§1)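 L1210 leukaemia implanted intraperitoneally in mice. Compound given over a dose range (mg/kg); optimum dose selected. Survivors for toxicity recorded day 5 post-injection. Measures: T – C body weight difference (g), % T/C, and cures, defined as 30-day survivors.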

L1210 [3] = test: The effect of compound on mouse leukemia L1210 tumor (Intraperitoneally implanted)after single dose injected intraperitoneally on day 1 […] at OD of 100 mg/kg; format: functional
L1210 [4] = test: Effect of compound on mouse leukemia L1210 tumor (Intraperitoneally implanted) after single dose injected intraperitoneally on day 1 recorded as animal weight difference of the treated and the control (T-C) at OD of 100 mg/kg; format: functional; outline: as §1
L1210 [5] = test: Compound tested for toxicity against mouse leukemia L1210 tumor (Intraperitoneally implanted) after single ip injection on day 1 at optimal dose (OD) of 12.5 mg/kg on the 5th day after the injection of the compound; (5/5)
L1210 [6] = test: Compound tested for activity against mouse leukemia L1210 tumor (Intraperitoneally implanted) after single ip injection on day 1 at optimal dose of 100 mg/kg (Dose range 400-12.5); format: functional; outline: as §1

Structure (SMILES)	Survival (L1210 [1])	Optimal dose (L1210 [2]) [mg/kg]	T/C (L1210 [3]) [%]	T-C (L1210 [4]) [g]	Survival (L1210 [5])	Optimal dose (L1210 [6]) [mg/kg]
CCN1CCCC(NC(=O)N(CCCl)N=O)C1.O=C(O)/C=C\C(=O)O (configuration not stated)	6	128	235	-5.9	–	–
O=C(O)/C=C\C(=O)O.O=NN(CCCl)C(=O)Nc1cccnc1	–	–	126	-7	5	12.5
CCCCN1CCC(NC(=O)N(CCCl)N=O)CC1.O=C(O)/C=C\C(=O)O	6	64	197	-3.9	–	–

From ChEMBL document CHEMBL1121486, “Synthesis of nitrosourea derivatives of pyridine and piperidine as potential anticancer agents” (1980)
